From ChEMBL document CHEMBL1828589, “Isoeugenol-based novel potent antioxidants: synthesis and reactivity” (Eur J Med Chem, 2011) come the findings set out here.

pIC50: −log10 of the molar value.

In general, inhibition refers to the percentage by which the read-out fell short of the control. A word on the pIC50: it is the negative decadic logarithm of the IC50, by convention in mol/L.

Holding throughout (type): functional
Assay [1] can be described thus: Antioxidant activity assessed as inhibition of linoleic acid lipid peroxidation at 100 ug/ml measured after 6 hrs by ferric thiocynate method. An outline of the steps: (§1)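 Mitsuda ferric thiocyanate method. Linoleic acid/Tween 20 emulsion in 0.2 M phosphate pH 7.0, mixed with ethanolic compound and buffer. Incubated at 37 °C in the dark and sampled every 6 h. Aliquot taken into 75% ethanol, 30% ammonium thiocyanate and 0.02 M FeCl2 in 3.5% HCl; A500 read after 3 min. Inhibition % = (Ac−As)/Ac×100 against a no-compound control. Triplicates.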

The nature of assay [2]: Antioxidant activity assessed as inhibition of linoleic acid lipid peroxidation at 100 ug/ml measured after 12 hrs by ferric thiocynate method. An outline of the steps:
as §1

Assay [3] is described as follows: Antioxidant activity assessed as inhibition of linoleic acid lipid peroxidation at 100 ug/ml measured after 18 hrs by ferric thiocynate method. An outline of the steps:
as §1

Assay [4] in a line: Antioxidant activity assessed as inhibition of linoleic acid lipid peroxidation at 100 ug/ml measured after 24 hrs by ferric thiocynate method. The procedure, abridged:
as §1

A short description of assay [5]: Antioxidant activity assessed as inhibition of linoleic acid lipid peroxidation at 100 ug/ml measured after 30 hrs by ferric thiocynate method. The procedure, abridged:
as §1

The nature of assay [6]: Antioxidant activity assessed as inhibition of linoleic acid lipid peroxidation at 100 ug/ml measured after 36 hrs by ferric thiocynate method. The procedure, abridged:
as §1

The test system of assay [7] is Radical scavenging activity. Briefly: Antioxidant activity assessed as residual DPPH radical scavenging activity after 30 mins by spectrophotometric analysis. The procedure, abridged: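 Compound in ethanol at 10–40 µg/mL (3 mL) mixed with 1 mL of 0.1 mM ethanolic DPPH. Shaken, then left 30 min at room temperature, read at 517 nm. IC50 (µM) is the concentration giving a 50% fall in absorbance, from regression; three repeats.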
A general note: The DPPH test is a chemical assay of radical scavenging.

The nature of assay [8]: Antioxidant activity assessed as residual ABTS+ radical scavenging activity after 30 mins by spectrophotometric analysis. An outline of the steps:
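ABTS radical cation formed from 2 mM ABTS and 2.45 mM potassium persulfate in water, kept dark at room temperature for 12 h. Ethanolic compound at 10–30 µg/mL added to the radical solution. Remaining radical read at 734 nm and converted to concentration by a calibration curve (0.033–0.33 mM). IC50 (µM) by regression; three repeats.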

Assay [9] can be described thus: Antioxidant activity assessed as superoxide radical scavenging activity after 40 mins by Zhishen's method. The procedure, abridged:
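Riboflavin (3×10⁻⁵ M), methionine (1×10⁻² M) and NBT (1×10⁻⁴ M) in 0.05 M phosphate pH 7.8. Illuminated 25 °C for 40 min to form formazan; absorbance at 560 nm, with an unilluminated mixture as control. Compounds tested at 10–40 µg/mL. IC50 (µM) by regression; three repeats.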

Assay [10] in a line: Antioxidant activity assessed as ferric to ferrous reduction at 10 ug/ml by FRAP assay. An outline of the steps: (§2)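 Oyaizu method, adjusted. Diluted compound in ethanol mixed with 0.2 mol/L phosphate buffer pH 6.6 and 1% K3Fe(CN)6, held 50 °C for 20 min. Then 10% trichloroacetic acid added and spun at 10,000g for 10 min. Upper layer mixed with water and 0.1% FeCl3, absorbance read at 700 nm. Mean ± SD of three replicate assays.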

A short description of assay [11]: Antioxidant activity assessed as ferric to ferrous reduction at 20 ug/ml by FRAP assay. The procedure, abridged: as §2
A short description of assay [12]: Antioxidant activity assessed as ferric to ferrous reduction at 30 ug/ml by FRAP assay. An outline of the steps:
as §2

A short description of assay [13]: Antioxidant activity assessed as ferric to ferrous reduction activity at 40 ug/ml by FRAP assay. An outline of the steps:
as §2

As to `CCC(c1ccc(O)c(OC)c1)c1cccc(O)c1O` (configuration not stated), the inhibition in [1] amounted to 34%; in [2], 74%; in assay [3], 90%; in assay [4], 94%; in [5], 97%; in assay [6], 96%. In addition, the results for the negative-log IC50 (pIC50) in assay [7], in assay [8] and in [9] were 5.24, 5.07 and 5.21, respectively. For the same compound, the Activity was determined as 0.49 in assay [10], 0.54 in assay [11], 0.58 in [12] and 0.73 in assay [13].
For the compound `CCC(c1ccc(O)c(OC)c1)c1ccc(O)cc1O` (configuration not stated), the inhibition in assay [1] was determined as 36%; in [2], 75%; in assay [3], 85%; in assay [4], 94%; in [5] it was 97%; in assay [6], 94%. Besides, the pIC50 in assay [7] is 5.17; in assay [8], 5.00; in [9] it was 4.82. The Activity in [10] was 0.27; in [11], 0.32; in assay [12], 0.36; in [13] it was 0.47.
For `CCC(c1ccc(O)c(OC)c1)c1cccc(C(C)C)c1O` (configuration not stated), the inhibition in [1] was 38%; in assay [2], 78%; in [3], 88%; in [4], 95%; in assay [5] it was 97%; in assay [6], 96%. Further, the negative-log IC50 (pIC50) in assay [7] was 5.20; in [8], 5.15; in assay [9], 5.00. The Activity in assay [10] came out at 0.22; in [11], 0.2; in assay [12], 0.2; in assay [13] it was 0.24.
Turning to `Cc1cc(C(C)(C)C)c(O)c(C(C)(C)C)c1` [BUTYLATED HYDROXYTOLUENE], the inhibition in assay [1] was determined as 47%; in assay [2], 81%; in assay [3], 92%; in assay [4] it was 97%; in [5] it was 98%; in assay [6] it was 98%. In addition, the pIC50 in assay [7] was 4.94; in assay [8], 4.99; in assay [9], 4.55. Besides, the Activity in assay [10] came out at 0.27; in [11], 0.39; in assay [12], 0.5; in [13], 0.6.
`CCC(c1ccc(O)c(O)c1)c1ccc(O)c(OC)c1` (configuration not stated): the inhibition in assay [1] was 37%; in assay [2] it was 78%; in assay [3] it was 90%; in assay [4], 96%; in assay [5], 98%; in assay [6], 97%. Also, the values for the pIC50 in assay [7], in [8] and in assay [9] were 5.24, 5.08 and 5.18, respectively. The Activity in assay [10] was 0.43; in assay [11], 0.55; in assay [12], 0.58; in [13] it was 0.64.
With `C/C=C\c1ccc(O)c(OC)c1` [ISOEUGENOL], the inhibition worked out at 28% in assay [1]; 42% in [2]; 90% in assay [3]; 96% in assay [4]; 91% in [5]; 82% in assay [6]. The pIC50 in assay [7] is 4.39; in assay [8] it was 5.05; in assay [9] it was 4.37. Also, the Activity in [10] stood at 0.32; in assay [11], 0.37; in [12], 0.41; in [13], 0.43.
For `CCOc1cccc(C(CC)c2ccc(O)c(OC)c2)c1O` (configuration not stated), the inhibition is 37% in [1]; 77% in assay [2]; 89% in [3]; 96% in assay [4]; 97% in assay [5]; 96% in assay [6]. The figures for the pIC50 in [7], in assay [8] and in [9] were 5.21, 5.14 and 4.86, respectively. In addition, the Activity in assay [10] was 0.21; in [11] it was 0.22; in assay [12] it was 0.25; in assay [13] it was 0.28.
Turning to `Cc1c(C)c2c(c(C)c1O)CCC(C)(C(=O)O)O2` (configuration not stated) [TROLOX], the inhibition in [1] came out at 35%; in assay [2], 70%; in [3], 87%; in assay [4], 89%; in assay [5], 92%; in assay [6] it was 86%. The pIC50 is 5.23 in [7], 5.10 in [8] and 4.21 in assay [9]. Moreover, the Activity in assay [10] was 0.23; in assay [11], 0.38; in assay [12] it was 0.56; in assay [13], 0.72.
Regarding `CCC(c1ccc(O)c(OC)c1)c1ccccc1O` (configuration not stated), the inhibition in assay [1] came to 32%; in assay [2], 75%; in [3], 90%; in assay [4] it was 94%; in assay [5], 97%; in [6] it was 96%. In addition, the values for the pIC50 in [7], in assay [8] and in assay [9] were 5.11, 5.07 and 4.98, respectively. Besides, the Activity turned out to be 0.26 in assay [10], 0.27 in assay [11], 0.3 in assay [12] and 0.34 in assay [13].
